Test results taken from ChEMBL document CHEMBL4513216, “Probing the Open Global Health Chemical Diversity Library for Multistage-Active Starting Points for Next-Generation Antimalarials” (ACS Infect Dis, 2020).

Test: Toxicity liver stage against HepG2, at 10uM
Assay type: cell-based
Set-up: test concentration 10 uM, cell line HepG2-A16-CD81EGFP
Details: human, HepG2-A16-CD81EGFP cells; read-out: INHIBITION
How it was run: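 Uninfected HepG2-A16-CD81EGFP cells, 3 × 10^3 per well, 1536-well, plated on prespotted compound at 10 μM final, parasite-free screening media added to match infected plates; puromycin 10 μM positive, DMSO 0.5% negative; run in parallel with 48 h PbLuc assay at 37 °C, 5% CO2; viability by CellTiter-Glo luminescence, normalized to controls.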

| SMILES | cytotoxicity at 10 µM |
| --- | --- |
| COc1ccc(-c2nnc([C@H]3CCN(C4CCC4)C3)o2)cc1 | -8.1% |
| Cc1ccc(S(=O)(=O)NC[C@H]2OC[C@@H](NCc3cccnc3)[C@@H]2O)cc1 | 1.32% |
| CNC(=O)[C@@H]1[C@@H](c2ccccc2)CN2CCN(Cc3ccco3)C[C@H]12 | -1.94% |
| O=S(=O)(c1cccnc1)N1CCN(Cc2nc(-c3cccs3)cs2)CC1 | 27.8% |
| COc1ccc(-c2cnc3n2CCNC32CCN(S(C)(=O)=O)CC2)cc1 | -2.72% |
| CCN(CC)c1ccc2ccc(C(=O)N(C)C)cn12 | 0.626% |
| CS(=O)(=O)N1CCCC12CCCN(C(=O)c1ccc3[nH]ccc3c1)C2 (stereo not drawn) | -140% |
| Cc1ccc(NC(=O)Nc2cnc(N3CCN(C)CC3)nc2)c(Cl)c1 | 6.07% |
| CCS(=O)(=O)N1CCCCC1c1nc(C(C)C)no1 (stereo not drawn) | 13.6% |
| O=C(CCN1CCc2ccccc21)N1C[C@@H](O)[C@H](N2CCCC2)C1 | -17.8% |
| CN(C)CCn1c([C@H]2CCCO2)cc2cccnc21 | 17.1% |
| CCCn1ncc(CN2C[C@@H]3CCCN3C[C@@H]2CCSC)c1C | 4.06% |
| CC(=O)c1cc(Br)cc(F)c1OCC(=O)NC(C)C | -9.46% |
| N#Cc1ccc(NCc2cccnc2N2CCC(C(N)=O)CC2)cn1 | -47.9% |
| CCC(CC)(CNC(=O)OC(C)(C)C)NC(=O)C1CCCO1 (stereo not drawn) | 1.41% |
| CCOc1cc(NC(=O)N2CCC(c3nnc[nH]3)CC2)ccc1C | 14.5% |
| N#Cc1ccc(N2CCC(OC3CCOCC3)CC2)cc1Cl | 1% |
| Cc1cc(NC(=O)NCc2ccc(C)s2)no1 | -5.29% |
| Cc1ccc(-c2cc(CN(CC(N)=O)CC(C)C)on2)cc1 | 10.1% |
| CN(C)c1nc(N)nc(CN2CCCC(c3ccccc3)CC2)n1 (stereo not drawn) | 5.47% |
| COc1ccc(NCc2c[nH]nc2-c2cccnc2)cc1 | -16.8% |
| CC(N1CCN(C(=O)NCc2cccc(C#N)c2)CC1)C(F)(F)F (stereo not drawn) | 6.31% |

| SMILES | cytotoxicity at 10 µM |
| --- | --- |
| CC(C)(C#N)c1ccccc1CN1CCC(N2CCCC2=O)CC1 | 2.35% |
| Cc1nc(N2CCC(CN3CCCC3)CC2)c2cnn(C)c2n1 | 8.39% |
| CCc1nc(CCNC(=O)Nc2ccc(C(=O)NC)cc2)cs1 | 7.51% |
| O=C(CCN1CCCC1c1cccc2c1OCCO2)N1CCOCC1 (stereo not drawn) | 25.6% |
| Cc1nn(C)c(C)c1C1COCCN1c1ncncc1Br (stereo not drawn) | -8.9% |
| Cc1nn(C)c(C)c1OCC(=O)NCC(O)c1ccccc1F (stereo not drawn) | 0.621% |
| CS(=O)(=O)N1CCN(Cc2csc(-c3ncccn3)n2)CC1 | -4.71% |
| CC(=O)Nc1cccc(OCCNC(=O)N(C)Cc2ccncc2)c1 | 4.77% |
| CC(C)COCCC(=O)NCCC(=O)N1CCN(c2ccccn2)CC1 | 9.46% |
| CCc1ccc(C(=O)N2CCCC2c2nnc3n2CCCCC3)o1 (stereo not drawn) | 10.9% |
| CCn1cc(CNc2ccc(N(C)CCOC)cn2)cn1 | -8.16% |
| Cc1nn(C)c(C)c1CCC(=O)NCc1cccnc1OC1CCCC1 | -4.38% |
| CCC(CNC(=O)Cc1c(C)noc1C)N1CCCC1 (stereo not drawn) | -46.3% |
| O=C(O)c1ccnc(SCC(F)(F)F)c1 | -17.6% |
| Clc1snnc1CN1CCN(c2nccs2)CC1 | -43.9% |
| CCN(CC)C(C(=O)Nc1ccc2c(c1)CCC(=O)N2)c1ccccc1 (stereo not drawn) | 7.18% |
| COc1ccc(C(C)N2CCC(NS(C)(=O)=O)CC2)cc1Cl (stereo not drawn) | -41.2% |
| CN(C)Cc1nc(C(C)(C)NC(=O)c2ccnn2C)no1 | 0.966% |
| Cn1cnc2c1CCN(CC(O)c1ccc(S(C)(=O)=O)cc1)C2 (stereo not drawn) | -3.3% |
| Cc1cnn(C2CN(Cc3ccc4c(c3)OCCO4)C2)c1 | 16.3% |
| CC(C)CN1C[C@H]2N(c3ncccn3)CCC[C@@]2(C(=O)NCC2CC2)C1 | -94.6% |
| Cc1cnc(C(=O)N2CC[C@@H]3CN(c4ncccn4)CCO[C@@H]3C2)cn1 | -75.2% |

| SMILES | cytotoxicity at 10 µM |
| --- | --- |
| CCCNC(=O)c1ncn2c1CN(CC(C)C)S(=O)(=O)c1ccccc1-2 | -72% |
| CCC(=O)N1CCC2(COCc3cnc(N4CCOCC4)nc32)C1 (stereo not drawn) | -66.2% |
| COCCC(=O)N1CCC2(CCN(Cc3cccc(F)c3)C2)C1 (stereo not drawn) | -60.2% |
| Cc1ccc(C(=O)N2CC[C@H]3[C@H]2CCN3CC2CCOCC2)cn1 | -73.3% |
| Cc1cccc(CN2CC[C@H]3C[C@H](C)O[C@@H]3C2)n1 | -78.6% |
| COCCN1CCOCC12CCN(C(=O)c1c[nH]c3ccccc13)CC2 | -69.8% |
| COCC(=O)N1CCC2(CCN(Cc3ccccn3)CC2)CC1 | -6.62% |
| CC(C)(C)CCNc1nccc(-c2c[nH][nH]c2=O)n1 | -5.25% |
| NS(=O)(=O)NCc1cc(-c2ccc(C(F)(F)F)cc2)n[nH]1 | -6.11% |
| NC(=O)C1CCN(c2nccc(-c3c[nH]nc3C3CCCCC3)n2)CC1 | -10.6% |
| CN(C)C(=O)COc1ccccc1CN1CCCC2(C1)CN(C)C(=O)O2 (stereo not drawn) | 0.224% |
| CCC[C@H]1CN(S(=O)(=O)c2cc(C)ccc2C)C[C@@H]1N | 10.3% |
| NC(=O)[C@@H]1CCCN1C(=O)c1cn(C/C=C/c2ccccc2)nn1 | 2.32% |
| CCCN1CCc2[nH]cnc2C12CCN(C(=O)Cn1ccnc1C)CC2 | 13.7% |
| Cc1nonc1OCCNC(=O)CCCc1ccc(Cl)cc1 | 7.49% |
| CC(c1nncn1C)n1cc(-c2cc(CN3CCCC3)cs2)nn1 (stereo not drawn) | 2.04% |
| c1ccc(Oc2ccc(OC34CCCN(CC3)C4)cc2)cc1 (stereo not drawn) | 0.741% |
| Nc1cc(CC2COc3ccccc3C2)ccn1 (stereo not drawn) | -0.911% |
| CN(C)[C@H]1CCCCN(Cc2cnc(NCc3ccccc3)nc2)C1 | 0.166% |
| N#Cc1ccnc(N2CCC(NCCN3CCCC3)CC2)c1 | -53% |
| O=C(c1cccc(-c2ncc[nH]2)c1)N1CCC(N2CCCC(O)C2)CC1 (stereo not drawn) | 6.42% |
| O=C(Cc1c[nH]c(=O)[nH]c1=O)N1CCCCC1CCc1cccc(O)c1 (stereo not drawn) | 14.5% |

| SMILES | cytotoxicity at 10 µM |
| --- | --- |
| CCCC(=O)Nc1cc(C(=O)NC(C)Cc2ccncc2)ccc1C (stereo not drawn) | 2.52% |
| COc1ccc(C)cc1C(=O)N1C[C@@H](CN(C)CCO)[C@@H](CO)C1 | -0.828% |
| CCC(CO)N(Cc1ccncc1)Cc1c[nH]nc1-c1ccc(F)cc1 (stereo not drawn) | -5.5% |
| CCSc1ncc(CN2CCN(c3nc(C)ncc3C)CC2)cn1 | 27.3% |
| O=C(C1CCS(=O)(=O)CC1)N1CCC(Cc2ccc(F)cc2)CC1 | -41.9% |
| CCC(c1nc(C(C)C)nn1-c1ccncc1C)n1cccn1 (stereo not drawn) | -13.9% |
| COCc1noc(-c2ccc(N(C)Cc3c(C)n[nH]c3C)nc2)n1 | 0.897% |
| CC(C)[C@H]1CN(Cc2c[nH]cn2)C[C@@H]1NC(=O)CC1CCC1 | -39% |
| O[C@]12CCNC[C@H]1CN(c1ccnc3ccccc13)CC2 | 8.33% |
| CCc1ncc(CN2CCC3(CCCN(CC4CCC4)C3)C2)cn1 (stereo not drawn) | -7.07% |
| CCN(C)C[C@@H]1CN(S(=O)(=O)c2cccc(Cl)c2)C[C@@H]1CO | -8.3% |
| Cc1ccccc1CC1(CO)CCCN(c2ncccc2C#N)C1 (stereo not drawn) | -1.16% |
| CCn1cc(CN2CCCC(c3[nH]ncc3S(C)(=O)=O)C2)cn1 (stereo not drawn) | 6.5% |
| COc1ccc(-c2nc(CNC3CCc4nc(C)nn4C3)no2)cc1 (stereo not drawn) | -3.42% |
| CCN(CC)Cc1ccc(C(=O)N2CCCC2Cn2cccn2)cc1 (stereo not drawn) | -10.7% |
| CSc1ccc(C(=O)N2CCOCC2c2c(C)n[nH]c2C)o1 (stereo not drawn) | -10.3% |
| O=C(c1cccc(Cn2ccnc2)c1)N1CCCC(n2cccn2)C1 (stereo not drawn) | -0.603% |
| NC(=O)c1cccc(OCC(=O)N2CCCC(n3cccn3)C2)c1 (stereo not drawn) | -13.5% |
| CC(=O)NCCNC(=O)N(C)Cc1ccc2c(c1)OCCO2 | -1.59% |
| O=C(NCc1ccccn1)Nc1cc(C(F)(F)F)c[nH]c1=O | -2.87% |
| CCOC(=O)c1sc2ccsc2c1CNC(=O)CC | -5.7% |
| CCn1ccnc1CN1CCCN(C(=O)c2cccn2C)CC1 | -8.93% |

| SMILES | cytotoxicity at 10 µM |
| --- | --- |
| Cc1cc(C)cc(NS(=O)(=O)c2cc3c(c(C(=O)O)c2)OCCO3)c1 | 0.289% |
| CCN(CC)C(=O)C1CCC2(CCNCC2)O1 (stereo not drawn) | -162% |
| CCOC[C@]12COC[C@H]1CN(Cc1cccc(OC)c1)C2 | -75.9% |
| Cn1ccnc1CN1CCC2(CC1)CN(Cc1cccnc1)C(=O)CO2 | 4% |
| CN(C)CCCNCCC(Cc1ccccc1)C1CCOC(C)(C)C1 (stereo not drawn) | -4.08% |
| CCN(CC)Cc1nc2c(o1)CN(S(=O)(=O)c1cccs1)C2 | -117% |
| c1cnc(N2C[C@H]3CCN(CCN4CCCC4)C[C@H]3C2)cn1 | -114% |
| c1ccc(OCc2nnn3c2CN(c2ncccn2)CCC3)nc1 | 1.89% |
| CCOCC1c2c(ncn2C)CCN1C(=O)c1cnc(C)cn1 (stereo not drawn) | -108% |
| CC(C)N1[C@H](Cn2cccn2)C[C@@H]2CN(Cc3ccoc3)CC[C@@H]21 | -153% |
| c1cncc(N2CC[C@@H]3CN(CC4CC4)C[C@@H]3C2)c1 | -4.74% |
| CNC(=O)CN1CCCC12CCN(C(=O)c1ccoc1)CC2 | 6.53% |
| CCOc1ccc2ccccc2c1CNCC1CCS(=O)(=O)C1 (stereo not drawn) | -3.4% |
| COCCNC(=O)[C@H]1C[C@@H]2CCN(Cc3nccs3)C[C@H]2O1 | -68.2% |
| Cn1ccnc1CN1CCC2(CC1)CN(c1cncnc1)C(=O)CO2 | -69.2% |
| c1cc(CN2C[C@H](OCC3CCOCC3)[C@H]3COC[C@H]32)co1 | -4.8% |
| NC(=O)C(c1ccc(F)cc1)N1CCN(CCO)CC1 (stereo not drawn) | -5.46% |
| CN(C)C(=O)CN1C[C@H]2CC[C@@H](C1)N(C(=O)CCn1cncn1)C2 | -9.96% |
| CNC(=O)[C@H]1C[C@H]2CN(C(=O)NC(C)C)C[C@@H]1O2 | -99.8% |
| CNC(=O)[C@H]1C[C@H]2CN(Cc3cccc(C)c3)C[C@@H]1O2 | 8.97% |
